# Compound activity as filed in PubChem BioAssay.
# Rows were chosen to be rich in hits. Some 4.3% of all compounds tested hit in one or more screens of this group.
# UBC13 inh – human UBC13 polyubiquitination inhibition; P61088; UBC13 polyubiquitin chain formation, TR-FRET; inhibition, % at 20 µM; 330,000 tested, 0.47% active; in the data active = inhibition above about 45%, passing the limit was not always enough
# Target sequence (P61088 whole entry, looked up): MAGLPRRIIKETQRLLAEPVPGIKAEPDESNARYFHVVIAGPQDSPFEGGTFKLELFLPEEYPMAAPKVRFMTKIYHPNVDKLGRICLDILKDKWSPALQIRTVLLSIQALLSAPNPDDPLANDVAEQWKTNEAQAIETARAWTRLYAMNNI
# Rin1-Abl PPI inh – inhibitors of human Rin1-Abl protein interaction; P00519+Q13671; TR-FRET Rin1/Abl binding, biochemical; inhibition, % at 7.35 µM; 360,000 tested, 0.4% active; in the data active = inhibition above about 5%, passing the limit was not always enough
# RBBP9 inh – blocks human serine hydrolase RBBP9; O75884; inhibition, % at 7.94 µM; recombinant RBBP9, FP-Rh probe fluorescence polarization; 220,000 tested, 0.2% active;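 active = inhibition above the campaign mean of all tested compounds plus 3 SD, cut at about 14% in these data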;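 also: plate controls were DMSO wells with RBBP9 for no effect and wells lacking RBBP9 protein for full effect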
# Target sequence (O75884 whole entry, looked up): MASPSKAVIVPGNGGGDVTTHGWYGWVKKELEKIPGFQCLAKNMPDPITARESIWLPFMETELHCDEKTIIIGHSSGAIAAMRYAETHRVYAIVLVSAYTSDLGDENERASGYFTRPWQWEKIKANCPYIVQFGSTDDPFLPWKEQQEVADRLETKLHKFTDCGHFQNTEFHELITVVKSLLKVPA
#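 System: RBBP9 protein / Buffer or medium: Tris/NaCl buffer pH 8.0 with 0.1% Pluronic / Probe or stimulus: Serine-hydrolase probe FP-Rh, 375 nM pre-mixing / Dosing: 7.94 µM single dose, 0.794% DMSO / Times: enzyme-compound preincubation 30 min, then probe labeling 45 min, 25 °C / Technique: fluorescence polarization (mP), excitation 525 nm, emission 598 nm / Replication: singlicate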
# SUMO HTRF inh – blocks human SUMOylation mediated by UBC9 | inhibition, % at 35 µM | 290,000 tested, 0.36% active | AID 2006 | P63279 | HTRF SUMOylation assay, SAE1/SAE2 + UBC9, in vitro; in the data active = inhibition above about 50%, passing the limit was not always enough
# PREPL inhibitor – inhibits the human prolyl oligopeptidase-like enzyme; AID 2751; recombinant PREPL, fluorescence polarization activity-based probe; 320,000 tested, 0.68% active; inhibition, % at 5.96 µM; in the data active = inhibition above about 43%;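 also: 0% = enzyme with DMSO and 100% = wells lacking enzyme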
# ALR H2O2 inh – inhibitors of human sulfhydryl oxidase ALR | P55789 | purified ALR, DTT oxidation, H2O2 HRP-luminol luminescence | inhibition, % (no concentration beside the values) | 290,000 tested, 3.8% active;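 active = mean replicate inhibition above about 79%, with every replicate also reaching it, limit read from the data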
# Target sequence (P55789 whole entry, looked up): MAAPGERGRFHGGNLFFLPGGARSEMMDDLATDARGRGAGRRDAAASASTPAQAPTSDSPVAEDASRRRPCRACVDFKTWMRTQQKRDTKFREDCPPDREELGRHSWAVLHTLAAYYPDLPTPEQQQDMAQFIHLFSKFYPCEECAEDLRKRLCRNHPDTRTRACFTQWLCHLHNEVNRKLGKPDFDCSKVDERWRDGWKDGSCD
# Starred values were filed as active, the others as inactive; . = no result given.
SMILES,UBC13 inh,Rin1-Abl PPI inh,RBBP9 inh,SUMO HTRF inh,PREPL inhibitor,ALR H2O2 inh
Cc1ccc(N=C(NO)c2nonc2N)c(C)c1,-6,-2,-1,-7,9,74
COC(=O)c1[nH]c(=O)c2ccccc2c1O,-5,0,0,15,-3,98*
CCCNC(=O)CSC1=N/C(=C/c2ccc(F)cc2)C(=O)N1CC,2,-2,-5,17,-4,97*
CCSCCc1nnc(NC(=O)Nc2cccc(C(F)(F)F)c2)s1,9,1,-2,-9,6,-9
COC(=O)c1c(N)sc(C(=O)N2CCOCC2)c1C,-8,4,-5,11,-11,14
COc1cc(/C(C)=N/NC(=O)Cc2c(C)[nH][nH]c2=O)ccc1O,2,-2,-9,13,7,99*
COc1ccc(CC(=O)Oc2ccc(F)cc2)cc1,4,-1,.,2,7,-16
CCCCCCn1c2c(c(=N)c3c1CCC3)CCC2,-6,3,1,8,21,99*
CC(C(=O)NCC1CCCCC1)N(C)CC(=O)Nc1ccc(N2CCOCC2)cc1 (stereo unspecified),0,3,10,10,-4,92*
O=C1CCC(C(=O)N2CCCC(Nc3ccc(F)cc3)C2)=NN1 (stereo unspecified),3,2,.,3,2,82*
CC(=O)Nc1cc(NC(C)=O)c(N=Nc2ccccc2)cc1C,-11,-10,-3,-16,-4,-9
CCC(C(=O)Nc1ccc(C(=O)Nc2ccccc2C(=O)O)cc1)c1ccccc1 (stereo unspecified),-3,4,.,15,.,79*
CC1CCCCN1S(=O)(=O)c1ccc(C(=O)Nc2nnc(-c3ccncc3)o2)cc1 (stereo unspecified),-8,0,-14,0,4,81*
Cc1ccccc1CC(=O)Nc1cccnc1,-2,1,.,4,9,3
Cc1ccc(S(=O)(=O)NN=Cc2c(O)ccc3ccccc23)cc1,.,-7,.,.,.,.
Nc1cc2c([N+](=O)[O-])cccc2o1,-242,-11,-13,27,14,85*
CNC[C@H]1Oc2ccc(NC(=O)Cc3cn(C)c4ccccc34)cc2CC(=O)N([C@@H](C)CO)C[C@H]1C,26,2,.,.,28,0
Cn1c(=O)c2c(ncn2CC(=O)N/N=C/c2ccco2)n(C)c1=O,8,-3,2,-8,2,0
O=c1[nH]c(CN2CCCCC2)ccc1O,.,18*,.,.,.,.
CC(C)CC(N)c1csc(Nc2cc(Oc3ccccc3)ncn2)n1 (stereo unspecified),.,0,.,.,.,.
CN(CC(=O)Nc1ccc(N2CCOCC2)cc1)C(=O)CC(c1ccccc1)c1ccccc1,-10,-4,-2,0,7,.
Fc1ccc(-n2[nH]nnc2=S)cc1N1CCCC1,-8,6,-10,26,-1,82*
CC1CN(S(=O)(=O)c2cc(C(=O)NCCC3=CCCCC3)ccc2Cl)CC(C)O1 (stereo unspecified),0,0,.,.,8,-9
O=C(NNC(=O)c1csc(N2CCOCC2)n1)c1cccnc1,2,-4,.,.,-7,2
CCOC(=O)C(C)On1c(-c2ccc(Cl)cc2)nc2ccc([N+](=O)[O-])cc21 (stereo unspecified),5,-4,-7,22,31,-2
SMILES,UBC13 inh,Rin1-Abl PPI inh,RBBP9 inh,SUMO HTRF inh,PREPL inhibitor,ALR H2O2 inh
COc1cc(NC(=O)CN2CCN(C(=O)c3ccco3)CC2)c(C)cc1[N+](=O)[O-],.,0,.,.,.,.
COCCNC(=O)c1onc(CSc2ccc(C)c(C)c2)c1C(=O)O,-3,-1,-1,11,5,90*
CNC(=O)c1sc(N2N=C3/C(=C/c4ccccc4)CCCC3C2c2ccccc2)nc1C (stereo unspecified),6,-2,-5,13,2,99*
COc1cc(C#N)c(NC(=O)CN2CCN(CCO)CC2)cc1OC,-7,-4,-1,10,-7,.
Cc1ccc(S(=O)(=O)Nc2cc(C(C)C)c(O)cc2C)cc1,0,-4,13,-5,5,97*
COc1ccc(-c2cn[nH]c2C)cc1,5,2,-9,21,3,-23
Nc1ccc(-c2nc3ccccc3[nH]2)cc1,-4,-7,-13,15,-1,98*
COc1ccc(Cl)cc1NS(=O)(=O)c1cccc(C(=O)NCC2(N(C)C)CCCCC2)c1,3,4,.,10,.,1
Cc1ccc(C2(C)NC(=O)N(CC(=O)Nc3ccccc3N3CCCC3)C2=O)cc1 (stereo unspecified),-7,0,.,.,30,77*
O=C1CC(C(=O)Nc2ccc(F)cc2)S/C(=N\N=C\c2ccco2)N1 (stereo unspecified),-2,-1,-2,-1,-2,96*
COc1ccc([N+](=O)[O-])c(S(=O)(=O)c2ccccc2)n1,-3,1,4,-7,13,97*
O=C(CN1CCN(c2ccc(O)cc2)CC1)Nc1ccc2c(c1)OCCO2,-2,0,0,12,2,78*
Cc1noc2ncnc(Sc3ccc(Cl)cc3)c12,13,-4,-4,14,6,80*
COc1cccc(Oc2cn[nH]c2-c2ccc(O)cc2O)c1,28,-3,-4,-5,9,80*
Cc1ccc(NC(=O)CSC2=Nc3ccccc3C3CC=NN23)c(C)c1 (stereo unspecified),2,2,-6,12,8,7
COc1ccccc1C(=O)NC(CCSC)C(=O)OC(C)C(=O)NC1CC1 (stereo unspecified),4,-1,.,.,6,.
CN(C)c1cccc(CNC(=O)c2ccc3nc([C@H]4C[C@H](O)[C@@H](CO)O4)[nH]c3c2)c1,.,-3,.,.,.,.
CCCn1c(SCC(=O)c2ccc3c(c2)NC(=O)CO3)nc2ccccc21,-5,0,-5,-7,-6,99*
COc1cc(/C=C2\SC(=O)NC2=O)ccc1Oc1ccc([N+](=O)[O-])cc1[N+](=O)[O-],-15,0,1,46,-3,98*
C=CCn1c(-c2ccccn2)n[nH]c1=S,.,-3,.,.,.,.
CC1(C)CC(=O)C(C=Nc2ccc(N)cc2)=C(O)C1,-9,1,6,-7,23,68
COc1cccc(N2CCN(Cc3nnnn3C3CCCCC3)CC2)c1,5,3,5,4,20,89*
O=C(NNC(=S)NC(=O)c1cccnc1)c1ccccc1,-6,-1,-11,-6,-1,15
